In ChEMBL document CHEMBL1124735, “Dehydrogenase binding by tiazofurin anabolites” (J Med Chem, 1990):

How the values were obtained:
[1] = system: NC(=O)c1ccc[n+]([C@@H]2O[C@H](COP(=O)([O-])OP(=O)(O)OC[C@H]3O[C@@H](n4cnc5c(N)ncnc54)[C@H](O)[C@@H]3O)[C@@H](O)[C@H]2O)c1; assay: In vitro inhibitory activity against pig heart lactate dehydrogenase (LDH); conditions: Sus scrofa
Method in brief: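 Pig heart enzymes (cytoplasmic MDH or LDH, from ammonium sulfate suspension) assayed in 0.05 M Tris HCl pH 9.0, with NAD as substrate; rates from NADH appearance by A340 (ε 6.22 mM⁻¹cm⁻¹) or fluorescence calibrated against NADH standards. Run at least in duplicate; kinetic constants from Lineweaver-Burk plots by linear regression.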

[2] = system: NC(=O)c1ccc[n+]([C@@H]2O[C@H](COP(=O)([O-])OP(=O)(O)OC[C@H]3O[C@@H](n4cnc5c(N)ncnc54)[C@H](O)[C@@H]3O)[C@@H](O)[C@H]2O)c1; assay: In vitro inhibitory activity against bovine liver glutamate dehydrogenase (GDH)
[3] = system: NC(=O)c1ccc[n+]([C@@H]2O[C@H](COP(=O)([O-])OP(=O)(O)OC[C@H]3O[C@@H](n4cnc5c(N)ncnc54)[C@H](O)[C@@H]3O)[C@@H](O)[C@H]2O)c1; assay: In vitro inhibitory activity against horse liver Alcohol dehydrogenase; conditions: Equus caballus

Chain of L-lactate dehydrogenase B chain (Sus scrofa), P00336 (P00336 whole entry): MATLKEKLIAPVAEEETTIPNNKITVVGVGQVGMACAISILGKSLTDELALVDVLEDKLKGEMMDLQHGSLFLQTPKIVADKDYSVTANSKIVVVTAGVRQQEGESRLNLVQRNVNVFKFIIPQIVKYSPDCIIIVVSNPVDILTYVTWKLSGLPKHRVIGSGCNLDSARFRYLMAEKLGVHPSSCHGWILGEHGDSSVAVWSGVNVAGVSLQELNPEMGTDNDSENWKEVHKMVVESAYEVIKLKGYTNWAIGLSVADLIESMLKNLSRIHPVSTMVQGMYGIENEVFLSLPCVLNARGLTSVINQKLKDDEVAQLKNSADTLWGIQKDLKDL
Chain of Alcohol dehydrogenase (Equus caballus) (P00328 whole entry, looked up): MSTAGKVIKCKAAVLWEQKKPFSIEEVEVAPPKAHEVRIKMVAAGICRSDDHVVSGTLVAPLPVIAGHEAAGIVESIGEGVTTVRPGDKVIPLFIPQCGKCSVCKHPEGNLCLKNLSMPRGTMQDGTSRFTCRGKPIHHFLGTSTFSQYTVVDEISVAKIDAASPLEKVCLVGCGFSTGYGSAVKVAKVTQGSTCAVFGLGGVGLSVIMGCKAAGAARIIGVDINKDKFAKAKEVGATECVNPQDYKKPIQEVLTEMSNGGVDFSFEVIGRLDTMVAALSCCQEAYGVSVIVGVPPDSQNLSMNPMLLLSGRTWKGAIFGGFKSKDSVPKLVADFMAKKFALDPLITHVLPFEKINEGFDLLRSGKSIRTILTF
Chain of Alcohol dehydrogenase (Equus caballus) (P00327 whole entry, looked up): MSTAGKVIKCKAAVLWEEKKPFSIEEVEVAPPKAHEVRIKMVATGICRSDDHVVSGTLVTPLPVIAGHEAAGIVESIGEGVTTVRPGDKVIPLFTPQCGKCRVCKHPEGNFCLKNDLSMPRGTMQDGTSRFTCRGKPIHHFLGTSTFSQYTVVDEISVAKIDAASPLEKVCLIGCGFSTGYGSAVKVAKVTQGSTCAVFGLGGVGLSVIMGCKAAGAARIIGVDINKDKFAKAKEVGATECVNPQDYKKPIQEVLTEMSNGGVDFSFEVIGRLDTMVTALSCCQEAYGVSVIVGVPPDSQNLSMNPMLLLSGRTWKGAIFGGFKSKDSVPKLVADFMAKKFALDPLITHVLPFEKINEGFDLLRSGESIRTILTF
Chain of Glutamate dehydrogenase 1, mitochondrial (Bos taurus), P00366 (P00366 whole entry): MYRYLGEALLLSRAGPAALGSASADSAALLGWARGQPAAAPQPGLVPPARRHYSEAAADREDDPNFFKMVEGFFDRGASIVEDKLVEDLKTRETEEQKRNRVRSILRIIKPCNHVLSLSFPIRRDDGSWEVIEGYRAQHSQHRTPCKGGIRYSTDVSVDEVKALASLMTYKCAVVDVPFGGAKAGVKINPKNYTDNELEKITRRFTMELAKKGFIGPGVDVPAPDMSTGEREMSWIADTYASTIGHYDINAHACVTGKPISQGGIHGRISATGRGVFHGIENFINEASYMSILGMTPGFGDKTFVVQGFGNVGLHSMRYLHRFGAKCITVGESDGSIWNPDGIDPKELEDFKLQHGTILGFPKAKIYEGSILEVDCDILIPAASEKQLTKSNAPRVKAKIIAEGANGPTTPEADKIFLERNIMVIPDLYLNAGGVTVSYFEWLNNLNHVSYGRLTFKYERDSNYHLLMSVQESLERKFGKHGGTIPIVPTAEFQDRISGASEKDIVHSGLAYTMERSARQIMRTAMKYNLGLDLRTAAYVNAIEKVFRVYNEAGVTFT

L-lactate dehydrogenase B chain (Sus scrofa), P00336
Km [1]: 84.4 µM

Glutamate dehydrogenase 1, mitochondrial (Bos taurus), P00366
Km [2]: 20 µM

Alcohol dehydrogenase (Equus caballus) (from UniProt P00327+P00328)
Km [3]: 22.3 µM
